Assay results published in ChEMBL document CHEMBL3804819, “2-(Quinolin-4-yloxy)acetamides Are Active against Drug-Susceptible and Drug-Resistant Mycobacterium tuberculosis Strains” (ACS Med Chem Lett, 2016).
pIC50: −log10 of the molar value. Converted amounts (≈) assume the structure as drawn. The source made the active and inactive calls. No cut-off for these calls is given here.

Tests used:
Vero = test: Cytotoxicity against African green monkey Vero cells assessed as reduction in cell viability at 20 uM after 72 hrs by MTT assay; type: cell-based; conditions: chlorocebus sabaeus
[1] = tested on: Mycobacterium tuberculosis; test: Potency index, ratio of isoniazid MIC to compound MIC for Mycobacterium tuberculosis H37Rv; type: functional
[2] = tested on: Mycobacterium tuberculosis; test: Antibacterial activity against Mycobacterium tuberculosis H37Rv infected in mouse RAW 264.7 cells assessed reduction in bacterial count per well at 5 uM after 3 days (reference value: 2.5 +/- 0.15 log10CFU); type: functional
Staphylococcus aureus = test: Antibacterial activity against Staphylococcus aureus ATCC 25923 at 20 uM; type: functional, organism-based
[3] = Thermodynamic solubility of the compound at pH 7.4 after 24 hrs by HPLC analysis; type: physicochemical; conditions: buffer, read-out: Therm_solubility
Danio rerio [4] = species: Danio rerio; test: Toxicity in zebrafish embryo assessed as reduction in heart rate at 1 uM measured at 72 hrs post fertilization by stereo microscopic analysis; type: organism-based; conditions: in vivo
RAW264.7 = test: Cytotoxicity against mouse RAW264.7 cells assessed as decrease in cell viability at 5 uM after 72 hrs by MTT assay; type: cell-based; conditions: raw264.7, 72 h
HaCaT = test: Cytotoxicity against human HaCaT cells assessed as reduction in cell viability at 20 uM after 72 hrs by MTT assay; type: cell-based
[5] = Selectivity index, ratio of cytotoxic activity for African green monkey Vero cells to MIC for Mycobacterium tuberculosis H37Rv; type: toxicity, cell-based; conditions: read-out: Selectivity Index
[6] = Thermodynamic solubility of the compound at pH 1.5 after 24 hrs by HPLC analysis; type: physicochemical; conditions: buffer, read-out: Therm_solubility
Danio rerio [7] = species: Danio rerio; test: Toxicity in zebrafish embryo assessed as reduction in embryo viability at 20 uM measured at 72 hrs post fertilization; type: organism-based; conditions: in vivo
Procedure, shortened: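 Zebrafish embryos exposed to 20 μM for 72 h; embryo survival scored.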

Escherichia coli = test: Antibacterial activity against Escherichia coli ATCC 25922 at 20 uM; type: functional, organism-based
Liver = test: Metabolic stability in human liver S9 fraction at 2 uM measured up to 30 mins by HPLC/MS/MS analysis; type: ADME, subcellular; conditions: s9, 0.5 h
Pseudomonas aeruginosa = test: Antibacterial activity against Pseudomonas aeruginosa ATCC 27853 at 20 uM; type: functional, organism-based
[8] = Inhibition CYP450 in human liver microsomes by HPLC/MS/MS analysis in presence of NADPH; type: ADME
Acinetobacter baumannii = test: Antibacterial activity against Acinetobacter baumannii ATCC BAA 747 at 20 uM; type: functional, organism-based
[9] = Selectivity index, ratio of cardiac toxicity for zebrafish embryo to MIC for Mycobacterium tuberculosis H37Rv; conditions: read-out: Selectivity Index
Danio rerio [10] = species: Danio rerio; test: Toxicity in zebrafish embryo assessed as reduction in heart rate at 20 uM measured at 72 hrs post fertilization by stereo microscopic analysis; type: organism-based; conditions: in vivo
Danio rerio [11] = species: Danio rerio; test: Toxicity in zebrafish embryo assessed as reduction in heart rate at 5 uM measured at 72 hrs post fertilization by stereo microscopic analysis; type: organism-based; conditions: in vivo
[12] = tested on: Mycobacterium tuberculosis; test: Antibacterial activity against Mycobacterium tuberculosis H37Rv assessed as reduction in bacterial growth after 7 days by resazurin assay; type: functional; conditions: for MIC: 168 h
[13] = Selectivity index, ratio of cytotoxic activity for human HaCaT cells to MIC for Mycobacterium tuberculosis H37Rv; type: toxicity, cell-based; conditions: read-out: Selectivity Index
[14] = tested on: Mycobacterium tuberculosis; test: Antibacterial activity against Mycobacterium tuberculosis H37Rv ATCC 25618 assessed as reduction in bacterial growth after 6 days by resazurin assay; type: functional; conditions: H37Rv ATCC 25618, 144 h

| SMILES | Activity (Vero) | Activity [2] [log10CFU] | Activity (Staphylococcus aureus) | Activity (RAW264.7) | Activity (HaCaT) | Activity (Escherichia coli) | Activity (Pseudomonas aeruginosa) | Activity (Acinetobacter baumannii) | MIC [12] [µM] | further results |
| --- | --- | --- | --- | --- | --- | --- | --- | --- | --- | --- |
| COc1ccc2nc(C)cc(OCC(=O)Nc3ccc4ccccc4c3)c2c1 | Toxic | 1.93 | inactive | Non-toxic | Toxic | inactive | inactive | inactive | 0.05 (≈ 0.0186 µg/mL) | Ratio [1]: 30; solubility thermodynamic at 24 h [3]: < 4.4 µM; Activity (Danio rerio [4]): Non-toxic; Selectivity ratio [5]: > 100; solubility thermodynamic at 24 h [6]: 30 µM (≈ 11.2 µg/mL); Activity (Danio rerio [7]): Toxic; Stability (Liver): Unstable; pIC50 [8]: > 5.00; Selectivity ratio [9]: > 100; Activity (Danio rerio [10]): Toxic; Activity (Danio rerio [11]): Non-toxic; Selectivity ratio [13]: > 100 |
| COc1ccc2nc(C)cc(OCC(=O)Nc3ccccc3[N+](=O)[O-])c2c1 |  |  |  |  |  |  |  |  | 6.79 (≈ 2.49 µg/mL) |  |
| COc1ccc2nc(C)cc(OCC(=O)Nc3ccc(C(F)(F)F)cc3)c2c1 | Non-toxic | 1.89 | inactive | Non-toxic | Non-toxic | inactive | inactive | inactive | 0.8 (≈ 0.312 µg/mL) |  |
| COc1ccc2nc(C)cc(OCC(=O)Nc3cccc4ccccc34)c2c1 |  |  |  |  |  |  |  |  | 0.21 (≈ 0.0782 µg/mL) |  |
| NNC(=O)c1ccncc1 [ISONIAZID] |  |  |  |  |  |  |  |  | 1.46 (≈ 0.2 µg/mL) |  |
| COc1ccc2nc(C)cc(OCC(=O)Nc3ccc(Br)cc3)c2c1 | Non-toxic | 1.87 | inactive | Non-toxic | Non-toxic | inactive | inactive | inactive | 0.1 (≈ 0.0401 µg/mL) | solubility thermodynamic at 24 h [3]: < 4.4 µM; Activity (Danio rerio [4]): Non-toxic; solubility thermodynamic at 24 h [6]: 30 µM (≈ 12 µg/mL); Stability (Liver): Stable; pIC50 [8]: > 5.00; Activity (Danio rerio [10]): Toxic; Activity (Danio rerio [11]): Non-toxic |
| CCc1cccc(C)c1NC(=O)COc1cc(C)nc2ccc(OC)cc12 |  |  |  |  |  |  |  |  | > 27 |  |
| COc1ccc2nc(C)cc(OCC(=O)Nc3ccc(Cl)cc3)c2c1 | Non-toxic | 1.73 | inactive | Non-toxic | Non-toxic | inactive | inactive | inactive | 0.44 (≈ 0.157 µg/mL) |  |
| COc1ccc2nc(C)cc(OCC(=O)Nc3ccccc3)c2c1 | Non-toxic |  | inactive |  | Non-toxic | inactive | inactive | inactive | 0.48 (≈ 0.155 µg/mL) |  |
| COc1ccc2nc(C)cc(OCC(=O)Nc3ccccc3C)c2c1 | Non-toxic | 2.09 | inactive | Non-toxic | Non-toxic | inactive | inactive | inactive | 0.46 (≈ 0.155 µg/mL) |  |
| COc1ccc2nc(C)cc(OCC(=O)NCc3ccccc3)c2c1 | Non-toxic | 1.71 | inactive | Non-toxic | Non-toxic | inactive | inactive | inactive | 1.85 (≈ 0.622 µg/mL) |  |
| COc1ccccc1NC(=O)COc1cc(C)nc2ccccc12 |  |  |  |  |  |  |  |  | > 29 |  |
| COc1ccc2nc(C)cc(OCC(=O)Nc3cccc(C(F)(F)F)c3)c2c1 |  |  |  |  |  |  |  |  | 6.39 (≈ 2.49 µg/mL) |  |
| COc1ccc2nc(C)cc(OCC(=O)Nc3ccccc3Cl)c2c1 | Non-toxic | 1.75 | inactive | Non-toxic | Non-toxic | inactive | inactive | inactive | 0.44 (≈ 0.157 µg/mL) |  |
| COc1ccc(NC(=O)COc2cc(C)nc3ccc(OC)cc23)c(OC)c1 | Non-toxic | 1.61 | inactive | Non-toxic | Non-toxic | inactive | inactive | inactive | 0.15 (≈ 0.0574 µg/mL) | solubility thermodynamic at 24 h [3]: < 4.4 µM; Activity (Danio rerio [4]): Non-toxic; solubility thermodynamic at 24 h [6]: 30 µM (≈ 11.5 µg/mL); Stability (Liver): Stable; pIC50 [8]: > 5.00; Activity (Danio rerio [10]): Toxic; Activity (Danio rerio [11]): Non-toxic |
| COc1cccc(NC(=O)COc2cc(C)nc3ccc(OC)cc23)c1 | Non-toxic |  | inactive |  | Non-toxic | inactive | inactive | inactive | 0.88 (≈ 0.31 µg/mL) |  |
| COc1ccc2nc(C)cc(O)c2c1 |  |  |  |  |  |  |  |  |  | Activity [12]: inactive |
| COc1ccc(NC(=O)COc2cc(C)nc3ccc(OC)cc23)cc1 | Non-toxic |  | inactive |  | Non-toxic | inactive | inactive | inactive | 0.44 (≈ 0.155 µg/mL) |  |
| COc1ccc2nc(C)cc(OCC(=O)Nc3ccccc3OC)c2c1 | Non-toxic | 1.61 | inactive | Non-toxic | Non-toxic | inactive | inactive | inactive | 0.44 (≈ 0.155 µg/mL) | MIC [14]: 0.7 µM (≈ 0.247 µg/mL) |
| COc1ccc2c(c1)c(=O)ccn2CC(=O)Nc1ccccc1OC |  |  |  |  |  |  |  |  | > 31 |  |
| COc1ccc2nc(C)cc(OCC(=O)Nc3ccc([N+](=O)[O-])cc3)c2c1 |  |  |  |  |  |  |  |  | 6.79 (≈ 2.49 µg/mL) |  |
| COc1ccc2nc(C)cc(OCC(=O)Nc3ccc4c(c3)OCO4)c2c1 | Non-toxic | 1.77 | inactive | Non-toxic | Non-toxic | inactive | inactive | inactive | 0.42 (≈ 0.154 µg/mL) |  |
| COc1ccc2nc(C)cc(OCC(=O)Nc3cccc(Cl)c3)c2c1 | Non-toxic | 2.12 | inactive | Non-toxic | Non-toxic | inactive | inactive | inactive | 0.44 (≈ 0.157 µg/mL) |  |
| COc1ccc2nc(C)cc(OCC(=O)Nc3ccc(N)cc3)c2c1 |  |  |  |  |  |  |  |  | 7.39 (≈ 2.49 µg/mL) |  |
| CO[C@H]1/C=C/O[C@@]2(C)Oc3c(C)c(O)c4c(O)c(c(/C=N/N5CCN(C)CC5)c(O)c4c3C2=O)NC(=O)/C(C)=C\C=C\[C@H](C)[C@H](O)[C@@H](C)[C@@H](O)[C@@H](C)[C@H](OC(C)=O)[C@@H]1C [RIFAMPIN] |  | 1.58 |  |  |  |  |  |  |  |  |
